Screens (PubChem)
SENP8 block-1: inhibitors of human SENP8 protease; recombinant SENP8, Nedd8 substrate fluorescence; inhibition, % at 20 µM; hit rate 0.64% among 360,000; AID 602440; in the data active means inhibition mostly above about 40%, no sharp cut-off; inactive means mostly below about 27%
SENP1 FRET inh: SENP1 (human) catalytic domain inhibition; recombinant SENP1 catalytic domain, CyPet-SUMO1-YPet FRET cleavage; hit rate 0.21% among 360,000; Q9P0U3; inhibition, % at 10 µM;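 active means inhibition at least 30% at 10 µM, raw YFP signal under a set limit, fluorescence ratio 0.5 to 1.5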
Target sequence (Q9P0U3 419-644 limits assumed): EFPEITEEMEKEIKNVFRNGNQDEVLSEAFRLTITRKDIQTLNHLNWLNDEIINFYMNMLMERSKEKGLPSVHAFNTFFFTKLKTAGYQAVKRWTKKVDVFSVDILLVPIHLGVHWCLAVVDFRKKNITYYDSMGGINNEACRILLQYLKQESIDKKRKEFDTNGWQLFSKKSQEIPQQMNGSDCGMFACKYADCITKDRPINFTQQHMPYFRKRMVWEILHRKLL
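Test system: recombinant human SENP1 catalytic domain, His6-tagged / Medium: pH 8 Tris buffer with EDTA, NaCl, BME, BSA, NP40, catalase / Also added: SUMO1 FRET substrate flanked by Cypet and Ypet, 25 nM / Times: 50 min reaction at room temperature / Signal: FRET, CFP and YFP emission / Control set: no-enzyme low control and enzyme-plus-DMSO high control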
SENP6 block: SENP6 protease inhibition; Q9GZR1; inhibition, % at 10 µM; Recombinant SENP6 catalytic domain, aminoluciferin luminescence; hit rate 1.8% among 330,000; AID 2599;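 active means inhibition above about 50% at the single tested dose, limit read from the data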
SENP7 inh: inhibitors of human SENP7 protease. Q9BQF6. recombinant SENP7, Z-RLRGG-aminoluciferin luminescence, 40 min. inhibition, % at 5 µM. hit rate 1.5% among 330,000;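 active means inhibition above about 50% at the single test dose, limit read from the data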
Apaf1 inhib: inhibitors of human Apaf-1 apoptosome; O14727; reconstituted apoptosome caspase-3 activity, DEVD-Rh110 fluorescence; inhibition, % at 20 µM; hit rate 0.71% among 330,000; AID 489030; active means inhibition of at least 40% at 20 µM
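System: reconstituted apoptosome with Apaf-1, cytochrome c, caspase-9, procaspase-3, dATP; Signal: Rh110 fluorescence intensity; Schedule: 30 min compound preincubation, 50 min activation, room temperature; Reagent: cytochrome c trigger plus (Z-DEVD)2-Rh110 caspase-3 substrate.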
SENP8 block-2: inhibitors of human SENP8 protease; purified SENP8, Z-RLRGG-aminoluciferin cleavage, luminescence; inhibition, % at 10 µM; hit rate 1.2% among 330,000; AID 2540; in the data active means inhibition above about 50%
SENP8 conf: human SENP8 inhibition, confirmed; shares compounds with SENP7 inh; Recombinant SENP8, Z-RLRGG-aminoluciferin luminescence, 60 min; inhibition, % at 12.5 µM; hit rate 40% among 6,200;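 active means mean inhibition across replicates above about 50%, limit read from the data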
SENP6 confirm: human SENP6 inhibition, confirmed | hit rate 58% among 6,200 | shares compounds with SENP7 inh | recombinant SENP6, Z-RLRGG-aminoluciferin luminescence | inhibition, % at 12.5 µM
SENP7 conf: human SENP7 inhibition, confirmed. shares compounds with SENP7 inh. recombinant SENP7, Z-RLRGG-aminoluciferin luminescence, 40 min. inhibition, % at 12.5 µM. hit rate 69% among 6,200
Casp3 select: inhibits human caspase-3 in SENP selectivity test; shares compounds with SENP7 inh; purified caspase-3, Z-DEVD-aminoluciferin luminescence, 60 min; inhibition, % at 12.5 µM; hit rate 60% among 6,200; AID 488918;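 active means mean inhibition above about 50%, limit read from the data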
Target sequence (P42574 28-227 limits assumed): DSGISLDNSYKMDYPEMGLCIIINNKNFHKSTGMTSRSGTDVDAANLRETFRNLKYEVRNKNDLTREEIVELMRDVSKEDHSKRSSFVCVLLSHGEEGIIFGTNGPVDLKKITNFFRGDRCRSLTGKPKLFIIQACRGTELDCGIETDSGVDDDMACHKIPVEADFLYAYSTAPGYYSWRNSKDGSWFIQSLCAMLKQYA
SENP luc ctr: counter-screen for SENP inhibitors: luminescence interference. inhibition, % at 12.5 µM. Pre-incubated SENP8/Z-RLRGG-aminoluciferin, luciferase luminescence interference. shares compounds with SENP7 inh. hit rate 39% among 6,200. AID 488919;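 active means mean inhibition above about 50% when retested at one dose, limit read from the data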
A number is an active result. Sampled rows, rich in hits. Any-hit rate of the full collection: about 2.9%.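 How the source made its calls, unless noted: active means mean inhibition above about 50% in the one-dose retest (limit read from the data); inactive means the rest.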

Results for CC(=O)Nc1ccc(/C=C2\CCc3ccccc3C2=O)cc1 ?
SENP8 block-1: inactive; SENP1 FRET inh: inactive; SENP6 block: 56; SENP7 inh: inactive; Apaf1 inhib: inactive; SENP8 block-2: inactive; SENP8 conf: inactive; SENP6 confirm: inactive; SENP7 conf: inactive; Casp3 select: inactive; SENP luc ctr: inactive

What do the screens show for `CCOc1cccc(C(=O)Nc2nnc(-c3ccco3)s2)c1`?
SENP8 block-1: inactive; SENP1 FRET inh: inactive; SENP6 block: 68; SENP7 inh: 73; Apaf1 inhib: inactive; SENP8 block-2: 60; SENP8 conf: inactive; SENP6 confirm: inactive; SENP7 conf: inactive; Casp3 select: inactive; SENP luc ctr: inactive

How did O=C1/C(=C/c2ccccc2)CCCc2ccccc21 do in these assays?
SENP8 block-1: inactive; SENP1 FRET inh: inactive; SENP6 block: 70; SENP7 inh: 66; Apaf1 inhib: inactive; SENP8 block-2: 76; SENP8 conf: 89; SENP6 confirm: 93; SENP7 conf: 97; Casp3 select: 76; SENP luc ctr: 83

What do the screens show for `N/C(=N\OC(=O)c1ccc(Cl)cc1Cl)c1ccncc1`?
SENP8 block-1: inactive; SENP1 FRET inh: inactive; SENP6 block: 77; SENP7 inh: 62; Apaf1 inhib: inactive; SENP8 block-2: 59; SENP8 conf: 62; SENP6 confirm: 64; SENP7 conf: 84; Casp3 select: 73; SENP luc ctr: 64

Results for Oc1ccccc1C1NN=C(c2ccccc2)S1 (centres undefined) ?
SENP8 block-1: inactive; SENP1 FRET inh: inactive; SENP6 block: 86; SENP7 inh: 95; Apaf1 inhib: inactive; SENP8 block-2: 61; SENP8 conf: inactive; SENP6 confirm: 79; SENP7 conf: 70; Casp3 select: 65; SENP luc ctr: inactive

How did CCc1ccc2oc(-c3ccc(OC)cc3)cc(=Nc3cccc(C(=O)O)c3)c2c1 do in these assays?
SENP8 block-1: inactive; SENP1 FRET inh: inactive; SENP6 block: inactive; SENP7 inh: 97; Apaf1 inhib: inactive; SENP8 block-2: 86; SENP8 conf: 83; SENP6 confirm: 85; SENP7 conf: 95; Casp3 select: 79; SENP luc ctr: 63

How did O=C(Nc1ccccc1)c1cc2ccccc2o1 do in these assays?
SENP8 block-1: inactive; SENP1 FRET inh: inactive; SENP6 block: 97; SENP7 inh: 98; Apaf1 inhib: inactive; SENP8 block-2: 95; SENP8 conf: 96; SENP6 confirm: 98; SENP7 conf: 102; Casp3 select: 97; SENP luc ctr: 98

What do the screens show for `CCOC(=O)c1ccc(Nc2ccc(-c3ccc(OC)c(OC)c3)nn2)cc1`?
SENP8 block-1: inactive; SENP1 FRET inh: inactive; SENP6 block: inactive; SENP7 inh: inactive; Apaf1 inhib: inactive; SENP8 block-2: inactive

What do the screens show for `O=C1/C(=C\c2cccnc2)CCc2ccccc21`?
SENP8 block-1: inactive; SENP1 FRET inh: inactive; SENP6 block: 74; SENP7 inh: inactive; Apaf1 inhib: inactive; SENP8 block-2: inactive; SENP8 conf: 75; SENP6 confirm: 63; SENP7 conf: inactive; Casp3 select: inactive; SENP luc ctr: 84

What do the screens show for `O=C(Nc1ccccn1)c1onc2c1CCCC2`?
SENP8 block-1: inactive; SENP1 FRET inh: inactive; SENP6 block: 86.7; SENP7 inh: 94.3; Apaf1 inhib: inactive; SENP8 block-2: 84.0; SENP8 conf: inactive; SENP6 confirm: 90.4; SENP7 conf: 99.8; Casp3 select: 94.9; SENP luc ctr: 83.4
